High-throughput results from PubChem.
T cell modulator – T cell immune modulators affecting CD8 T cell-vesicle binding. 2C CD8+ T cell-vesicle binding, flow cytometry; active compounds read low. response (vesicle binding), % at 7 µM. 330,000 tested, 0.068% active. AID 2052;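 active = response, share of CD8 T cells binding vesicles, and their 90th percentile fluorescence all below set limits, cut at about 80% in these data, passing the limit was not always enough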;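 also: values below 100% mean blocked vesicle binding to the CD8+ T cells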
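Test system: purified 2C TCR transgenic mouse naive CD8+ T cells. Probe or stimulus: QL9-peptide-loaded Drosophila micro-vesicles bearing Ld, ICAM-1 and B7-1. Incubation: binding step 1.5 h, 37 °C, antibody labelling 20 min, ice. Measured by: flow cytometry of vesicle-bound cells.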
GRK2 inh – inhibitors of human GRK2 displacing RNA aptamer; P25098; 330,000 tested, 0.59% active; AID 488847; inhibition of aptamer binding, % at 10 µM; bead flow cytometry, FAM-aptamer displacement from GRK2;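 active = inhibition of aptamer binding above 40%, roughly 3 SD of noise, on plates passing a quality check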;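 also: median bead fluorescence of bound FAM aptamer so fluorescent compounds give negative values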
Myeloid diff MLP – myeloid differentiation induction | ER-HoxA9 myeloid progenitors, lysozyme-GFP differentiation, flow cytometry | calls only at 10 µM | 360,000 tested, 1% active | AID 624256;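 active = normalized GFP-positive differentiation at or above the plate's own cutoff, the solvent-only control mean plus 3 SD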;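 also: cells exposed to compound for four days before flow analysis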
SKN-1 inh – inhibitors of C. elegans SKN-1 | C. elegans VP596 Pgst-4::GFP/RFP ratio, acrylamide-induced, 24 h | inhibition, % at 21.8 µM | 360,000 tested, 0.49% active | AID 624304;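 active = interference check ratio from 0.5 to 1.5 plus GFP to RFP signal ratio inhibition reaching or exceeding a fixed threshold, cut at about 30% in these data, passing the limit was not always enough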
Rce1 inhib – blocks yeast Ras-converting enzyme | yeast membranes, quenched prenylated peptide cleavage fluorescence | calls only | Q03530 | AID 2563 | 290,000 tested, 0.27% active;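 active = fall in fluorescence gain of 50% or more versus controls, with final raw signal at or below 3038400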
Rin1-Abl PPI inh – blocks binding of human Rin1 to Abl | 360,000 tested, 0.4% active | inhibition, % at 7.35 µM | AID 588664 | TR-FRET Rin1/Abl binding, biochemical; in the data active = inhibition above about 5%, passing the limit was not always enough
Target sequence (P00519 whole entry, looked up): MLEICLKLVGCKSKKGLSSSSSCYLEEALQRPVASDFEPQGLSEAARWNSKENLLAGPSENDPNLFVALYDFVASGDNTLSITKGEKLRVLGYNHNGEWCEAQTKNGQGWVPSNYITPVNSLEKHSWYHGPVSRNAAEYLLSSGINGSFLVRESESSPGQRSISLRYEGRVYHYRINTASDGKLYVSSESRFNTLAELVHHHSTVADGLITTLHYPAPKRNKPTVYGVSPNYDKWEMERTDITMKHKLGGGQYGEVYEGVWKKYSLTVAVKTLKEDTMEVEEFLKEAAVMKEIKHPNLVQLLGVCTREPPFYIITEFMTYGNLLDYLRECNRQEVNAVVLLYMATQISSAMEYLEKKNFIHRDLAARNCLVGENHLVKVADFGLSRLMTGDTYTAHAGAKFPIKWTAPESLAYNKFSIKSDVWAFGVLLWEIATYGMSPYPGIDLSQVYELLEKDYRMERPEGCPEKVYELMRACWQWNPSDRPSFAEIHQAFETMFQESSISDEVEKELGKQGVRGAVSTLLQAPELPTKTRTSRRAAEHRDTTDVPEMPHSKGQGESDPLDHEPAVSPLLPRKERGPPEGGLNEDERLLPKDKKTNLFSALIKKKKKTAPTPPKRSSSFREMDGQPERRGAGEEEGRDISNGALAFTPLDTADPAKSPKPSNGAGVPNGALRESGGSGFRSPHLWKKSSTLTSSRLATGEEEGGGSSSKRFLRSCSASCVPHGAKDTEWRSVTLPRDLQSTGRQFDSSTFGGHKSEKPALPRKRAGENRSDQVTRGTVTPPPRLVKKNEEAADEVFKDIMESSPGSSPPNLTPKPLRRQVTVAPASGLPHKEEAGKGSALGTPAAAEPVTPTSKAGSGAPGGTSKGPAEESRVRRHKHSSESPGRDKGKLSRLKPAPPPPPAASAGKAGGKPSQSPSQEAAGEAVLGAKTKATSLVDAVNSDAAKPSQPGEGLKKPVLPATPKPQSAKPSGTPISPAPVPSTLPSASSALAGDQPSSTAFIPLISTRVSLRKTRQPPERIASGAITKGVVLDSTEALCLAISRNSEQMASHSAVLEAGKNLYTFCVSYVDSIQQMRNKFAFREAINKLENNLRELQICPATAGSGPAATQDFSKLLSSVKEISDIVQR
Target sequence (Q13671 whole entry, looked up): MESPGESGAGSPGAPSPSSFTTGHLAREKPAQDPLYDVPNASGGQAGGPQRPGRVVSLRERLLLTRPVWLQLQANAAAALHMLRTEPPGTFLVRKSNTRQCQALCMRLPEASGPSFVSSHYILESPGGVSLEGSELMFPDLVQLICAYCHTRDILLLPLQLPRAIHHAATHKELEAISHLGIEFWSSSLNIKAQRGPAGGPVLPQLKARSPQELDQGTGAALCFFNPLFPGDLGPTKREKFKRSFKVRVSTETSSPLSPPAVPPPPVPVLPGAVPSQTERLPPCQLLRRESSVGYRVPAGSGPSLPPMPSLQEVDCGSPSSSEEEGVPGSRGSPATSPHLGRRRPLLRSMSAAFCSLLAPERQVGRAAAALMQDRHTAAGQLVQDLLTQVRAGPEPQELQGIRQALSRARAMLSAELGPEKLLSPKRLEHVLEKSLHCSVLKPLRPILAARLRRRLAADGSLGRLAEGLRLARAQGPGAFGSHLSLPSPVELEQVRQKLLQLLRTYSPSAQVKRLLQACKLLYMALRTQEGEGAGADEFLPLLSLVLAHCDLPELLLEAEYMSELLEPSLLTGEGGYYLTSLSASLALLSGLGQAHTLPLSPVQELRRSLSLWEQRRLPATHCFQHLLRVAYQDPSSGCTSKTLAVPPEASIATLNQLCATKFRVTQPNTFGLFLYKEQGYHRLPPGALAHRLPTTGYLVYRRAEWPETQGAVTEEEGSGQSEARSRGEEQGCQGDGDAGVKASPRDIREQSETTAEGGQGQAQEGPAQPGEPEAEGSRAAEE
GRK2 inh confirm – confirmation of human GRK2 inhibitors displacing RNA aptamer; bead-bound GRK2, FAM-aptamer displacement, flow cytometry; aptamer displacement, % at 10 µM; 2,000 tested, 4% active; shares compounds with GRK2 inh; AID 504451;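 active = aptamer displacement above 40%, near three times the noise of non-fluorescent compounds, on plates passing quality checks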;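 also: negative values mostly reflect intrinsic compound fluorescence rather than true enhancement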
Aptamer quench SP – aptamer fluorescence quenching in GRK2 counter-screen | Carboxyfluorescein RNA aptamer on beads, flow cytometry quenching; active compounds read low | AID 504580 | fluorescence response (% of DMSO), % at 10 µM | 2,000 tested, under 10 active | shares compounds with GRK2 inh;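 active = compounds that quench the bead-bound fluorescent RNA probe, cutting fluorescence to under half of the solvent control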;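 also: counterscreen run without GRK2 so only probe quenching by compound is measured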
GRK2 CP2 – confirmation of human GRK2 inhibitors binding RNA aptamer site | shares compounds with GRK2 inh | bead-bound GRK2, FAM-aptamer displacement, flow cytometry | inhibition of aptamer binding, % at 10 µM | 360 tested, under 10 active;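 active = inhibition of aptamer binding above 40%, about triple the noise seen with nonglowing compounds, on plates passing quality control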;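 also: negative values mostly come from compounds that fluoresce themselves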
FAM quench CP2 – counter-screen for GRK2 binding hits: quenchers of fluorescent RNA aptamer; shares compounds with GRK2 inh; carboxyfluorescein RNA aptamer beads, flow cytometry quenching; active compounds read low; fluorescence response vs DMSO, % at 10 µM; 360 tested, under 10 active;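 active = response vs DMSO under 50%, meaning signal dropped by over half, treated as fluorescence quencher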;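 also: labelled aptamer on streptavidin beads without GRK2 as a quench counter-screen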
Hits are given with their value. Only some compounds are listed: those with a hit (about 2.6% of all), similar ones and a draw of the others.

Results for O=C(CCC(=O)c1cccs1)NCC(c1ccc(F)cc1)N1CCOCC1 (centres undefined) ?
T cell modulator: inactive; GRK2 inh: inactive; Myeloid diff MLP: inactive; SKN-1 inh: inactive; Rin1-Abl PPI inh: inactive

What do the screens show for `COc1ccc(CNC(=O)COC(=O)c2ccc3c(c2)OCCO3)cc1`?
T cell modulator: inactive; GRK2 inh: 58; Myeloid diff MLP: inactive; SKN-1 inh: inactive; Rce1 inhib: inactive; Rin1-Abl PPI inh: inactive; GRK2 inh confirm: inactive; Aptamer quench SP: inactive

How did Cc1cc(C)n2c(SCC(=O)Nc3cc(S(=O)(=O)N(C)C)ccc3C)nnc2n1 do in these assays?
T cell modulator: inactive; GRK2 inh: inactive; Myeloid diff MLP: inactive; SKN-1 inh: inactive; Rin1-Abl PPI inh: inactive

How did C/C(Cl)=C\Cn1c(N2CCCC2)nc2c1c(=O)[nH]c(=O)n2C do in these assays?
T cell modulator: inactive; GRK2 inh: inactive; Myeloid diff MLP: inactive; SKN-1 inh: inactive; Rce1 inhib: inactive; Rin1-Abl PPI inh: inactive

Results for COc1ccc(CNC(=O)C2CCCN(S(=O)(=O)c3c(C)noc3/C=C/N(C)C)C2)cc1 (centres undefined) ?
T cell modulator: inactive; GRK2 inh: inactive; Myeloid diff MLP: inactive; SKN-1 inh: inactive; Rce1 inhib: inactive; Rin1-Abl PPI inh: inactive; GRK2 inh confirm: inactive; Aptamer quench SP: inactive

How did CC(C)=CCCC(C)CN1CCC(n2nccc2NC(=O)c2cccnc2)CC1 (centres undefined) do in these assays?
T cell modulator: inactive; GRK2 inh: inactive; Myeloid diff MLP: inactive; SKN-1 inh: inactive; Rce1 inhib: inactive; Rin1-Abl PPI inh: inactive

Results for CC1CN(C)C(C)CC1OC(=O)C(c1ccccc1)c1ccccc1 (centres undefined) ?
T cell modulator: inactive; GRK2 inh: inactive; Myeloid diff MLP: inactive; SKN-1 inh: inactive; Rce1 inhib: inactive; Rin1-Abl PPI inh: inactive

Results for CCOC(=O)Nc1ccc2c(c1)nc(CN1CCN(C(C)=O)CC1)n2C ?
T cell modulator: inactive; GRK2 inh: 68.0; Myeloid diff MLP: inactive; SKN-1 inh: inactive; Rce1 inhib: inactive; Rin1-Abl PPI inh: inactive; GRK2 inh confirm: inactive; Aptamer quench SP: inactive

Results for COc1ccccc1CN1CC(C(=O)NCC2(O)CCCCC2)CCC1=O (centres undefined) ?
Myeloid diff MLP: inactive; SKN-1 inh: inactive; Rin1-Abl PPI inh: inactive

How did Cc1ccc(-c2csc(N(CCCN3CCOCC3)C(=O)c3ccco3)n2)cc1 do in these assays?
T cell modulator: inactive; GRK2 inh: inactive; Myeloid diff MLP: inactive; SKN-1 inh: inactive; Rin1-Abl PPI inh: inactive; GRK2 inh confirm: inactive; Aptamer quench SP: inactive

How did COC(=O)c1cc2c(ccn2-c2ccc(F)cc2)n1C(C)C do in these assays?
T cell modulator: inactive; GRK2 inh: 67.0; Myeloid diff MLP: inactive; SKN-1 inh: inactive; Rin1-Abl PPI inh: inactive; GRK2 inh confirm: inactive; Aptamer quench SP: inactive

How did CC(=O)N1CCc2c(sc(NC(=O)CCS(=O)(=O)c3ccc(C)cc3)c2C#N)C1 do in these assays?
T cell modulator: inactive; GRK2 inh: inactive; Myeloid diff MLP: inactive; SKN-1 inh: inactive; Rce1 inhib: inactive; Rin1-Abl PPI inh: inactive; GRK2 CP2: inactive; FAM quench CP2: inactive

Results for O=C(NCCc1c[nH]c2ccccc12)/C(=C\c1cccnc1)NC(=O)c1ccco1 ?
T cell modulator: inactive; GRK2 inh: inactive; Myeloid diff MLP: inactive; SKN-1 inh: inactive; Rce1 inhib: inactive; Rin1-Abl PPI inh: inactive

How did CN(C)/C(=N\S(=O)(=O)c1ccccc1)c1ccccc1 do in these assays?
T cell modulator: inactive; GRK2 inh: inactive; Myeloid diff MLP: inactive; SKN-1 inh: inactive; Rce1 inhib: inactive; Rin1-Abl PPI inh: inactive

Results for Cc1ccc(C)c(NC(=O)CSc2nnc(CNC(=O)c3ccco3)n2C)c1 ?
T cell modulator: inactive; GRK2 inh: inactive; Myeloid diff MLP: inactive; SKN-1 inh: inactive; Rce1 inhib: inactive; Rin1-Abl PPI inh: inactive

How did O=C(O)C1CC(c2ccccc2F)=NO1 (centres undefined) do in these assays?
T cell modulator: inactive; GRK2 inh: inactive; Myeloid diff MLP: inactive; SKN-1 inh: inactive; Rce1 inhib: inactive; Rin1-Abl PPI inh: inactive; GRK2 CP2: inactive; FAM quench CP2: inactive

Results for Cc1ccccc1NC(=O)COc1ccc(S(=O)(=O)N2CCCC2)cc1C ?
T cell modulator: inactive; GRK2 inh: inactive; Myeloid diff MLP: inactive; SKN-1 inh: inactive; Rce1 inhib: inactive; Rin1-Abl PPI inh: inactive

What do the screens show for `COc1cccc(NC(=O)NCc2ccccc2Cl)c1`?
T cell modulator: inactive; GRK2 inh: inactive; Myeloid diff MLP: inactive; SKN-1 inh: inactive; Rce1 inhib: inactive; Rin1-Abl PPI inh: inactive

Results for O=C(Nc1ccccc1N1CCCCC1)c1ccco1 ?
T cell modulator: inactive; GRK2 inh: 49; Myeloid diff MLP: inactive; SKN-1 inh: inactive; Rce1 inhib: inactive; Rin1-Abl PPI inh: inactive; GRK2 inh confirm: inactive; Aptamer quench SP: inactive

How did COc1cc2c(cc1OC)C(COc1ccc([N+](=O)[O-])cc1)N(C(C)=O)CC2 (centres undefined) do in these assays?
T cell modulator: inactive; GRK2 inh: inactive; Myeloid diff MLP: inactive; SKN-1 inh: inactive; Rce1 inhib: inactive; Rin1-Abl PPI inh: inactive

How did COc1cc(NC(=O)C2CCCO2)c(C(=O)O)cc1OC (centres undefined) do in these assays?
T cell modulator: inactive; GRK2 inh: inactive; Myeloid diff MLP: inactive; SKN-1 inh: inactive; Rce1 inhib: inactive; Rin1-Abl PPI inh: inactive; GRK2 inh confirm: inactive; Aptamer quench SP: inactive

What do the screens show for `O=C(COC(=O)COc1ccccc1Cc1ccccc1)Nc1cccnc1Cl`?
T cell modulator: inactive; GRK2 inh: inactive; Myeloid diff MLP: inactive; SKN-1 inh: inactive; Rce1 inhib: inactive; Rin1-Abl PPI inh: inactive

How did CCn1cc(C(=O)NCC(OC)OC)c(=O)c2cc(S(=O)(=O)N3CCOCC3)ccc21 do in these assays?
T cell modulator: inactive; GRK2 inh: 45.0; Myeloid diff MLP: inactive; SKN-1 inh: inactive; Rce1 inhib: inactive; Rin1-Abl PPI inh: inactive; GRK2 inh confirm: inactive; Aptamer quench SP: inactive

What do the screens show for `CCN(CC(=O)Nc1ccc(NC(C)=O)cc1)C(=O)C1CC(=O)N(CCc2ccc(OC)c(OC)c2)C1` (centres undefined)?
T cell modulator: inactive; GRK2 inh: 92.0; Myeloid diff MLP: inactive; SKN-1 inh: inactive; Rce1 inhib: inactive; Rin1-Abl PPI inh: inactive; GRK2 inh confirm: inactive; Aptamer quench SP: inactive

Results for COc1ccc(Cc2cc(NCc3ccccc3)c3ncn(C(C)C)c3c2)cc1 ?
T cell modulator: inactive; GRK2 inh: 97; Myeloid diff MLP: inactive; SKN-1 inh: inactive; Rin1-Abl PPI inh: inactive; GRK2 CP2: inactive; FAM quench CP2: inactive
